Laboratory results taken from ChEMBL document CHEMBL3860059, “Design, Synthesis, and Biological Evaluation of First-in-Class Dual Acting Histone Deacetylases (HDACs) and Phosphodiesterase 5 (PDE5) Inhibitors for the Treatment of Alzheimer's Disease” (J Med Chem, 2016).

Legend:
[1] = target: cGMP-specific 3',5'-cyclic phosphodiesterase (Homo sapiens, UniProt O76074); assay: Inhibition of full length recombinant human N-terminal GST-tagged PDE5A1 expressed in baculovirus infected Sf9 cells using cGMP as substrate after 30 mins by HTRF assay
Histone deacetylase 1 = Histone deacetylase 1 (Homo sapiens, UniProt Q13547); assay: Inhibition of full length recombinant human C-terminal His/Flag-tagged HDAC1 expressed in baculovirus infected Sf9 cells using fluorogenic HDAC substrate after 30 mins by fluorescence analysis
Sequence of Histone deacetylase 1 (Q13547 whole entry): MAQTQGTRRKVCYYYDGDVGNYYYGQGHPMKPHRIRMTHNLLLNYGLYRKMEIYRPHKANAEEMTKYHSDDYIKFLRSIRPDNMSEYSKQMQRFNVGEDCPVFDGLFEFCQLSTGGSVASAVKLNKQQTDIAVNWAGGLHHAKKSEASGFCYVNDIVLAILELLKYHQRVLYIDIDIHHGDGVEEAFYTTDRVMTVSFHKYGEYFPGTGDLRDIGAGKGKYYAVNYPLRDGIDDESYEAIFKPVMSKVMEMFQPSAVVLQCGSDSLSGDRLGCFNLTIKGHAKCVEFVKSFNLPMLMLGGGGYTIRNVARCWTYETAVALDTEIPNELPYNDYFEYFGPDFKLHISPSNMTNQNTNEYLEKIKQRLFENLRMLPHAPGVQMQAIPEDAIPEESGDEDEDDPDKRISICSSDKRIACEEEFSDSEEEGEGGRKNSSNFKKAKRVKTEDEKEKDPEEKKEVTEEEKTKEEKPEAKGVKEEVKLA
Outline: (§1)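 Full-length human recombinant HDAC1 (0.4 μg/mL final), HDAC2 (1.5 μg/mL), HDAC3/NCOR2 (0.1 μg/mL) or HDAC6 (3.6 μg/mL) with 10 μM fluorogenic acetyl-lysine substrate and 0.1 mg/mL BSA, 1% DMSO, 30 min at 37 °C; lysine developer 20 min at room temperature; fluorescence ex 355/em 460 nm. Vehicle = positive control, no enzyme = negative; IC50 from curve fit.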

Histone deacetylase 2 = Histone deacetylase 2 (Homo sapiens, UniProt Q92769); assay: Inhibition of full length recombinant human C-terminal His-tagged HDAC2 expressed in baculovirus infected Sf9 cells using fluorogenic HDAC substrate after 30 mins by fluorescence analysis; outline: as §1
Sequence of Histone deacetylase 2 (Q92769 whole entry, the tested form may be a part): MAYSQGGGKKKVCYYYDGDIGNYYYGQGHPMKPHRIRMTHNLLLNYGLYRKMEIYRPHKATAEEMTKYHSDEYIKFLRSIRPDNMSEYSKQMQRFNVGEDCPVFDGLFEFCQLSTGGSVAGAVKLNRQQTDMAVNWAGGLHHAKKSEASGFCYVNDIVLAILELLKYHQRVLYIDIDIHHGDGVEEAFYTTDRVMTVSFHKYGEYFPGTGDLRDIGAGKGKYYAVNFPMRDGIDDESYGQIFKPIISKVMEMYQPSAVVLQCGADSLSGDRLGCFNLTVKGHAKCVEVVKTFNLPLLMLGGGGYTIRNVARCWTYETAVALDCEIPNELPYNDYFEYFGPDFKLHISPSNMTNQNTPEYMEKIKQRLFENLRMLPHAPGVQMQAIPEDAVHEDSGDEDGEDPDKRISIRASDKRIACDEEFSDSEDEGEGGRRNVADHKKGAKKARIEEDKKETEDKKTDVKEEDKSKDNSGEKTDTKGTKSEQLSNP

[2] = target: Histone deacetylase 3/Nuclear receptor corepressor 2 (HDAC3/NCoR2) (Homo sapiens, UniProt O15379); assay: Inhibition of full length recombinant human C-terminal His-tagged HDAC3/N-terminal GST-tagged NCOR2 (395 to 489 residues) expressed in baculovirus infected Sf9 cells using fluorogenic HDAC substrate after 30 mins by fluorescence analysis
Sequence of Histone deacetylase 3/Nuclear receptor corepressor 2 (HDAC3/NCoR2) (O15379 whole entry, the tested form may be a part): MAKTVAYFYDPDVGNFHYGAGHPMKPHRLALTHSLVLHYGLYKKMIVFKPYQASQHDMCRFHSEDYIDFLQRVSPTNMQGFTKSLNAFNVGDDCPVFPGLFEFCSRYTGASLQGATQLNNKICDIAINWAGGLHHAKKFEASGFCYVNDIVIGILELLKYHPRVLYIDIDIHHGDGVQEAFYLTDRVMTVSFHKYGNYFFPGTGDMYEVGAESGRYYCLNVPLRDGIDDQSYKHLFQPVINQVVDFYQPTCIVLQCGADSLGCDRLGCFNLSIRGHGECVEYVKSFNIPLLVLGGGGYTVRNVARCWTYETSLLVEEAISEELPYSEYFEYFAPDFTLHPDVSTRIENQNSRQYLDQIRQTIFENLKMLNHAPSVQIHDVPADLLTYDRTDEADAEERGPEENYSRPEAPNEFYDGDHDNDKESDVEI
Sequence of Histone deacetylase 3/Nuclear receptor corepressor 2 (HDAC3/NCoR2) (Q9Y618 whole entry, further chain, the tested form may be a part): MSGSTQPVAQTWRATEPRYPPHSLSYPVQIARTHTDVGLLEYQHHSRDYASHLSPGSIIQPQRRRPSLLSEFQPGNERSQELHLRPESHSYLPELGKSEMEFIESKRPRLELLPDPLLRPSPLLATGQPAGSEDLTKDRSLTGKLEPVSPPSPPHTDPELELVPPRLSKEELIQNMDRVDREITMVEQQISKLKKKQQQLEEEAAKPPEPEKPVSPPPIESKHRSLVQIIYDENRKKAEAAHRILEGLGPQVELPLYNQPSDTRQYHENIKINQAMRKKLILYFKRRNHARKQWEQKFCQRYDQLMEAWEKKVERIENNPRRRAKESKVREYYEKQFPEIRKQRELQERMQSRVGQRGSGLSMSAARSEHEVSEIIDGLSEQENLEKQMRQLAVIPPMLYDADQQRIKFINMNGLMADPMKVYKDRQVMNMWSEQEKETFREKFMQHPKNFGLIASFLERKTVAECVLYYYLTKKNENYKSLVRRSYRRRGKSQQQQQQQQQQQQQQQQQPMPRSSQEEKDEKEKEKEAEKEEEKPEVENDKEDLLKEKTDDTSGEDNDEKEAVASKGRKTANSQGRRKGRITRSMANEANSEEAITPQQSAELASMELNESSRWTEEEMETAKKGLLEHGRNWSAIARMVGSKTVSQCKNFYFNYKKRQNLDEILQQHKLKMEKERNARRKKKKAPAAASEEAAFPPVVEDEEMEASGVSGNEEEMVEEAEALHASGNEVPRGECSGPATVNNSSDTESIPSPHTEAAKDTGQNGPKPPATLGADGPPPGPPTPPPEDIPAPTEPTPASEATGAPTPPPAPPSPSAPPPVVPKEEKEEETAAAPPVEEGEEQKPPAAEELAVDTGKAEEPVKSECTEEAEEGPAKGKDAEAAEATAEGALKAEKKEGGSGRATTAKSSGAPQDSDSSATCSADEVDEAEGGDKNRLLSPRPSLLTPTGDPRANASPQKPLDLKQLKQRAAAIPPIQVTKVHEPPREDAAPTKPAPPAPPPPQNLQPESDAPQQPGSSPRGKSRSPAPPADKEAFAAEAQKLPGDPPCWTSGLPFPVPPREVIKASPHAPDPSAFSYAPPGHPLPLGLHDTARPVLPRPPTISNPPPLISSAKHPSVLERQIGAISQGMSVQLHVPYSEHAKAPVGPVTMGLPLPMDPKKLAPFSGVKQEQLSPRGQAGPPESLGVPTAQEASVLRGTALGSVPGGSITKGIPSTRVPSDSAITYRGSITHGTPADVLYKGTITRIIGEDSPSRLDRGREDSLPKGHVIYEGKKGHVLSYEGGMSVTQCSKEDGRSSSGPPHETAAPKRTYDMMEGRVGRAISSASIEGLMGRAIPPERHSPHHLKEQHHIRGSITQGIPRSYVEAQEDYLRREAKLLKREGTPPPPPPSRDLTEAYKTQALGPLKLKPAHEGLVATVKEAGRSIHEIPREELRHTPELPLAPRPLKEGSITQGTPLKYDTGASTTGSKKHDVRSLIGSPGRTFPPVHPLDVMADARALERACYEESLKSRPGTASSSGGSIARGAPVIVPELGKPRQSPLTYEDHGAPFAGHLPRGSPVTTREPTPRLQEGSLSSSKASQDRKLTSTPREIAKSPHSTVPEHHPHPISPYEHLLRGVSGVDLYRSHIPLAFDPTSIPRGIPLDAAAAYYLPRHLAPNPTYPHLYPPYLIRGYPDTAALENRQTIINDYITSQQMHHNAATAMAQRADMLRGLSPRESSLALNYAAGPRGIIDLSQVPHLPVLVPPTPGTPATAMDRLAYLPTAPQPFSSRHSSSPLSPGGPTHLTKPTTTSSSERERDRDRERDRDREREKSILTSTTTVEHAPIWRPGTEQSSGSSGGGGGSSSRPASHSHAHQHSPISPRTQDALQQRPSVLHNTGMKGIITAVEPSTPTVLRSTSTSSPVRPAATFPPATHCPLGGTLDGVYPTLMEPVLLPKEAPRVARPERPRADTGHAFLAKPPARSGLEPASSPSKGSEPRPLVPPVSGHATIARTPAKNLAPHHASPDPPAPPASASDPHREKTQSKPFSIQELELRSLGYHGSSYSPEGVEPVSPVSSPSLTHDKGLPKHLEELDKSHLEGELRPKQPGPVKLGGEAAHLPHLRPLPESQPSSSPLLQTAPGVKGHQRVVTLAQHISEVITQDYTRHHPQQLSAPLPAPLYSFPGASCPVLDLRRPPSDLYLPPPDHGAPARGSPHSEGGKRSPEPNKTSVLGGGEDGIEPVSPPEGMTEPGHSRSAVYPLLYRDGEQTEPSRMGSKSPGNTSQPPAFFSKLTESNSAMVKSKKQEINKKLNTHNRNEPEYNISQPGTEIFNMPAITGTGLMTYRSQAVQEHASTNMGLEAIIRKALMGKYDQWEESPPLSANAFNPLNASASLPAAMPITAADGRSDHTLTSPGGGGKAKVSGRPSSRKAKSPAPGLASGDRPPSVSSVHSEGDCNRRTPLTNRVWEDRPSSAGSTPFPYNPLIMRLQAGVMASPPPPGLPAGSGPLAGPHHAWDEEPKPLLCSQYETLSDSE

[3] = target: T1, Protein deacetylase HDAC6 (Homo sapiens, UniProt Q9UBN7); assay: Inhibition of full length recombinant human N-terminal GST tagged HDAC6 expressed in baculovirus infected Sf9 cells using fluorogenic HDAC substrate after 30 mins by fluorescence analysis; outline: as §1
T1 sequence (Q9UBN7 whole entry): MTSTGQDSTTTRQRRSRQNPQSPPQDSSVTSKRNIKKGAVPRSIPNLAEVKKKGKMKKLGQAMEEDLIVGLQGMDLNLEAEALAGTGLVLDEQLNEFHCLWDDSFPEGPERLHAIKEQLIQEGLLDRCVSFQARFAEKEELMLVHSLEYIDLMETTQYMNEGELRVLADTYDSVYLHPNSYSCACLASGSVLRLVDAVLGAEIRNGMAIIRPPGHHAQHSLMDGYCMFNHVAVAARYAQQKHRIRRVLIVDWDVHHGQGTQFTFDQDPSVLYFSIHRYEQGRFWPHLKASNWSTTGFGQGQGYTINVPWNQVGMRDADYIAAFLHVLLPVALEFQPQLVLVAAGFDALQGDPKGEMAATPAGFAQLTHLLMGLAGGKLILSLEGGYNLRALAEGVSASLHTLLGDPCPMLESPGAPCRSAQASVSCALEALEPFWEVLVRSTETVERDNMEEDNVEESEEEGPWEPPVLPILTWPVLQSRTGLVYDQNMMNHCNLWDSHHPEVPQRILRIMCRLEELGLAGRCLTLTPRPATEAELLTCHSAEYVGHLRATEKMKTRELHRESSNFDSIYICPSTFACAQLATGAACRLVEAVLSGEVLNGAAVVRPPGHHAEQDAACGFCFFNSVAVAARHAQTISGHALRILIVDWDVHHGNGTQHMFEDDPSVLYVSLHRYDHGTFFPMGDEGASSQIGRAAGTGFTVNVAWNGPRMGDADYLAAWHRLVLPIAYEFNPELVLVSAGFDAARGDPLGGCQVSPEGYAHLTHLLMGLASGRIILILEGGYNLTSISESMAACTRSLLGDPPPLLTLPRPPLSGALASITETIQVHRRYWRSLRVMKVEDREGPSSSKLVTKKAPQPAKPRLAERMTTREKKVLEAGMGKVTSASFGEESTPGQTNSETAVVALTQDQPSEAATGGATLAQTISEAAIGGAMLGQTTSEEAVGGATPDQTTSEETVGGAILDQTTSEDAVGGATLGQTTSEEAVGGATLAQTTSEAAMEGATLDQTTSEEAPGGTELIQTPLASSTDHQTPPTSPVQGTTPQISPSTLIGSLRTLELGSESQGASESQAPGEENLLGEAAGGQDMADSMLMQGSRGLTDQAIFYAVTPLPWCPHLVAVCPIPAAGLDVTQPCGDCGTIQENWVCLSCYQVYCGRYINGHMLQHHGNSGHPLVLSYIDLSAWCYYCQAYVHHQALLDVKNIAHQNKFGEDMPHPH

[4] = Dissociation constant, pKa of the compound; type: physicochemical
[5] = Selectivity ratio of pIC50 for full length recombinant human N-terminal GST tagged HDAC6 expressed in baculovirus infected Sf9 cells to pIC50 for full length recombinant human C-terminal His/Flag-tagged HDAC1 expressed in baculovirus infected Sf9 cells
[6] = Selectivity ratio of pIC50 for full length recombinant human C-terminal His/Flag-tagged HDAC1 expressed in baculovirus infected Sf9 cells to pIC50 for full length recombinant human N-terminal GST tagged HDAC6 expressed in baculovirus infected Sf9 cells
[7] = Selectivity ratio of pLC50 for mouse primary glial cells to pLC50 for human THLE2 cells; type: ADME, cell-based; settings: mouse primary glial cells versus THLE2 cells
[8] = Cytotoxicity against human THLE2 cells assessed as reduction in cell viability after 72 hrs by ATP Vialight assay; type: toxicity, cell-based, THLE-2; settings: read-out: LC50
Outline: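 Immortalized human liver THLE-2 cells in BEGM with 0.7 μg/mL phosphoethanolamine, 0.5 ng/mL EGF, antibiotics and 10% FBS, seeded at 10,000 cells/well and left 24 h at 37 °C. Compounds were added at final 0–100 μM in 1% DMSO for 72 h. Cellular ATP was read by luminescence after 45 min lysis.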

[9] = Cytotoxicity against mouse primary glial cells assessed as reduction in cell viability after 72 hrs by luminescence based ATPlite assay; type: toxicity; settings: read-out: LC50
Outline: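 Primary neuron/glia cultures from embryonic mouse brain were grown 5 days at 37 °C (5% CO2) to allow neuron formation. Compounds were then added at final 0–100 μM in 1% DMSO for 72 h. Cellular ATP was read by luminescence after 10 min with reagent at room temperature.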

[10] = Passive membrane permeability of the compound at 50 uM after 18 hrs by PAMPA; type: ADME; settings: read-out: Peff
Outline: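 PAMPA: 50 μM donor solution in PBS/EtOH 70:30 over PVDF membrane precoated with PBL/dodecane (20 mg/mL); PBS/EtOH acceptor; 18 h at 20 °C without shaking; duplicates; donor and acceptor concentrations by UV absorbance corrected against vehicle.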

[11] = Lipophilicity, log D of the compound at pH 7.4; type: physicochemical; settings: buffer

Row | Structure (SMILES) | IC50 [1] [nM] | IC50 (Histone deacetylase 1) [nM] | IC50 (Histone deacetylase 2) [nM] | IC50 [2] [nM] | IC50 [3] [nM] | pKa [4] | Ratio pIC50 [5] | Ratio pIC50 [6] | selectivity ratio [7] | CC50 at 72 h [8] [nM] | CC50 at 72 h [9] [nM] | Papp at 18 h, 50 µM [10] [×10⁻⁶ cm/s] | logD [11]
1 | CCCc1nn(C)c2c(=O)[nH]c(-c3cc(Cc4ccc(CCC(=O)NO)cc4)ccc3OCC)nc12 | 13 | 2420 | > 20000 | > 20000 | 2350 | – | – | – | – | – | – | – | –
2 | CCCc1nn(C)c2c(=O)[nH]c(-c3cc(CC4CCN(c5ccc(C(=O)NO)cn5)CC4)ccc3OCC)nc12 | 57 | 1880 | 6430 | – | 395 | 8.29 | – | – | – | – | – | – | –
3 | CCCc1nn(C)c2c(=O)[nH]c(-c3cc(N(C)C4CCN(c5ncc(C(=O)NO)cn5)CC4)ccc3OCC)nc12 | 10 | 25 | 166 | 43 | 584 | – | > 1 | – | – | – | – | – | –
4 | CCCc1nn(C)c2c(=O)[nH]c(-c3cc(S(=O)(=O)N4CCN(Cc5ccc(/C=C/C(=O)NO)cc5)CC4)ccc3OCC)nc12 | 2 | 1340 | 6970 | – | 89 | – | – | > 1 | – | – | – | – | –
5 | CCCc1nn(C)c2c(=O)[nH]c(-c3cc(N4CCC(CC(=O)NO)CC4)ccc3OCC)nc12 | 65 | 5860 | > 20000 | – | 1090 | – | – | – | < 0.4 | 88700 | > 100000 | 0.49 | –
6 | CCCc1nn(C)c2c(=O)[nH]c(-c3cc(CC4CCN(c5ccc(C(=O)NO)cc5)CC4)ccc3OCC)nc12 | 121 | > 20000 | > 20000 | – | > 20000 | 8.73 | – | – | – | – | – | – | –
7 | CN1CC(=O)N2[C@H](c3ccc4c(c3)OCO4)c3[nH]c4ccccc4c3C[C@@H]2C1=O | – | – | – | – | – | – | – | – | – | 60300 | 110000 | 2.68 | –
8 | O=C(CCCCCCC(=O)Nc1ccccc1)NO [VORINOSTAT] | – | – | – | – | – | – | – | – | – | 3590 | 4910 | 0.23 | 2
9 | CCCc1nn(C)c2c(=O)[nH]c(-c3cc(NC4CCN(c5ncc(C(=O)NO)cn5)CC4)ccc3OCC)nc12 | 5 | 68 | 490 | 31 | 441 | – | > 0.6 | – | < 0.4 | 2570 | – | 1.34 | –
10 | CCCc1nn(C)c2c(=O)[nH]c(-c3cc(CC4CCN(c5ncc(C(=O)NO)cn5)CC4)ccc3OCC)nc12 | 7 | 63 | 335 | 51 | 1250 | 7.85 | 1.4 | – | < 0.4 | – | – | 0.41 | –
11 | CCCc1nn(C)c2c(=O)[nH]c(-c3cc(S(=O)(=O)NC4CCN(c5ncc(C(=O)NO)cn5)CC4)ccc3OCC)nc12 | 0.6 | 57 | 341 | 54 | 59 | – | – | – | < 0.4 | 11900 | 4950 | 0.1 | –
12 | CCCc1nn(C)c2c(=O)[nH]c(-c3cc(S(=O)(=O)Nc4ccc(/C=C/C(=O)NO)cc4)ccc3OCC)nc12 | 1 | 356 | 1310 | – | 84 | – | – | – | < 0.4 | 27400 | 30300 | 0.23 | –
13 | CCCc1nn(C)c2c(=O)[nH]c(-c3cc(S(=O)(=O)N4CCN(c5ncc(C(=O)NO)cn5)CC4)ccc3OCC)nc12 | 3 | 8 | 117 | 36 | 268 | – | > 1 | – | < 0.4 | 1460 | 2150 | 0.72 | –
14 | CCCc1nn(C)c2c(=O)[nH]c(-c3cc(C4CC(C(=O)NO)C4)ccc3OCC)nc12 (stereo not given) | 17 | 554 | 1860 | – | 130 | – | – | > 0.6 | < 0.4 | – | – | 1.37 | –
15 | CCCc1nn(C)c2c(=O)[nH]c(-c3cc(CN4CCN(c5ncc(C(=O)NO)cn5)CC4)ccc3OCC)nc12 | 7 | 14 | 89 | – | 379 | – | > 1 | – | < 0.4 | – | – | 0.89 | –
